{"data": "Measured values gathered from unrelated publications", "KEAP1": "Kelch-like ECH-associated protein 1 (KEAP1, Homo sapiens, UniProt Q14145)", "NR4A1": "Nuclear receptor subfamily 4immunitygroup A member 1 (NR4A1, Homo sapiens, UniProt P22736)", "folP": "Dihydropteroate synthase (folP, Bacteria, UniProt P0AC13)", "note": "Protocols differ between the studies behind these lines."}
{"Structure (SMILES)": "CN(Cc1cnc2nc(N)nc(N)c2n1)c1ccc(C(=O)N[C@@H](CCC(=O)O)C(=O)O)cc1", "target": "Solute carrier organic anion transporter family member 1B3 (SLCO1B3, Homo sapiens, UniProt Q9NPD5, M233I)", "observed": "transporter uptake", "action": "inhibitor", "method": "radiometric", "time": "2 min", "quantity": "IC50", "value": "> 100 µM"}
{"Structure (SMILES)": "N=C(N)NCCCC(=O)O", "target": "Alkaline phosphatase, tissue-nonspecific isozyme (ALPL, Homo sapiens, UniProt P05186)", "observed": "binding", "method": "ITC", "quantity": "Kd", "value": "2000 nM"}
{"Structure (SMILES)": "OC[C@H]1OC(O)[C@H](O)[C@@H](O)[C@@H]1O (some centres unmarked)", "target": "ATP-dependent RNA helicase DDX18 (Homo sapiens, UniProt Q9NVP1)", "observed": "binding", "method": "MST", "quantity": "Kd", "value": "77200 nM"}
{"Structure (SMILES)": "O=C(O)/C=C/c1ccc(O)c(O)c1", "target": "KEAP1", "observed": "binding", "method": "SPR", "quantity": "Kd", "value": "4900 nM"}
{"Structure (SMILES)": "CCCCCCCCC(=O)c1cc(O)c(O)c(O)c1", "target": "NR4A1", "observed": "binding", "method": "ITC", "quantity": "Kd", "value": "3700 nM"}
{"Structure (SMILES)": "COc1cccc2c1C(=O)c1c(O)c3c(c(O)c1C2=O)C[C@@](O)(C(=O)CO)C[C@@H]3O[C@H]1C[C@H](N)[C@H](O)[C@H](C)O1", "target": "Solute carrier organic anion transporter family member 1B3 (SLCO1B3, Homo sapiens, UniProt Q9NPD5)", "observed": "transporter uptake", "action": "inhibitor", "method": "radiometric", "time": "2 min", "quantity": "IC50", "value": "7.7 µM"}
{"Structure (SMILES)": "NC(=O)c1ncn([C@@H]2O[C@H](CO)[C@@H](O)[C@H]2O)n1", "target": "5'-AMP-activated protein kinase catalytic subunit alpha-1 (PRKAA1, Homo sapiens, UniProt Q13131)", "observed": "binding", "method": "SPR", "quantity": "Kd", "value": "6750 nM"}
{"Structure (SMILES)": "CCOC(=O)C(C)c1n[nH]c2nc(N)[nH]c(=O)c2c1=O (centres unmarked)", "target": "folP", "observed": "binding", "method": "SPR", "quantity": "Kd", "value": "199 nM"}
{"Structure (SMILES)": "C=CS(=O)(=O)c1ccc(Nc2nc(OCC3CCCCC3)c3nc[nH]c3n2)cc1", "target": "KEAP1", "observed": "binding", "method": "SPR", "quantity": "Kd", "value": "200 nM"}
{"Structure (SMILES)": "COc1cccc2c(Nc3ccc4[nH]c(C(=O)N/N=C/c5ccc(SC)cc5)cc4c3)cc(C)nc12", "target": "NR4A1", "observed": "binding", "method": "ITC", "quantity": "Kd", "value": "2300 nM"}
{"Structure (SMILES)": "CC(=O)OCc1nn(C)c2nc(N)[nH]c(=O)c2c1=O", "target": "folP", "observed": "binding", "method": "SPR", "quantity": "Kd", "value": "14.8 nM"}
